According to ChEMBL document CHEMBL4765431, “Novel phthalide derivatives: Synthesis and anti-inflammatory activity in vitro and in vivo” (Eur J Med Chem, 2020):
Activity calls are given as the source filed them. The calls are words filed in the database; no cut-off is given here.

Experiments:
[1] = test system: RAW264.7; test: Cytotoxicity against mouse RAW264.7 cells assessed as reduction in cell viability incubated for 24 hrs in absence of LPS by MTT assay; assay type: cell-based; details: RAW264.7, 24 h
[2] = test system: RAW264.7; test: Antiinflammatory activity in mouse RAW264.7 cells assessed as inhibition of LPS-induced nitric oxide production preincubated for 1 hr followed by LPS stimulation and measured after 24 hrs by Griess reagent-based assay; assay type: functional, cell-based
[3] = test system: RAW264.7; test: Cytotoxicity against mouse RAW264.7 cells assessed as reduction in cell viability at 20 uM incubated for 24 hrs by MTT assay; assay type: cell-based; details: raw264.7, 24 h
How it was run: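 RAW264.7 cells (1 × 10^4/well, used 24 h after seeding) exposed to 20 µM for 24 h. MTT (5 mg/mL stock) added for 4 h, supernatant removed, crystals dissolved in DMSO with 10–15 min shaking, absorbance at 492 nm.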

[4] = test system: RAW264.7; test: Antiinflammatory activity in mouse RAW264.7 cells assessed as inhibition of LPS-induced nitric oxide production at 10 uM preincubated for 1 hr followed by LPS stimulation and measured after 24 hrs by Griess reagent-based assay relative to control; assay type: functional; details: time 25 hrs
How it was run: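 RAW264.7 cells (7 × 10^4/well, used 24 h after seeding) in DMEM with 10% heat-inactivated FBS, 37 °C, 5% CO2. Pretreated 1 h with compound (10 µM screen; 0.625–10 µM dose series), then LPS 0.5 µg/mL for 24 h. Supernatant mixed 1:1 with Griess reagent, 15 min at room temperature, absorbance read at […].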

[5] = test system: RAW264.7; test: Cytotoxicity against mouse RAW264.7 cells assessed as reduction in cell viability incubated for 24 hrs in presence of LPS by MTT assay; assay type: cell-based; details: RAW264.7, 24 h
[6] = test system: Rattus norvegicus; test: Antiarthritic activity in Sprague-Dawley rat model of arthritis assessed as decrease in CFA-induced synovial hyperplasia at 60 mg/kg, ig administered daily for 28 days starting from 14 days post-immunization and measured every 3 days by H and E staining based histopathological analysis; assay type: functional, organism-based; details: time 28.0 day
[7] = test system: Rattus norvegicus; test: Antiarthritic activity in Sprague-Dawley rat model of CFA-induced arthritis assessed as intact joint cavity at 60 mg/kg, ig administered daily for 28 days starting from 14 days post-immunization and measured every 3 days by H and E staining based histopathological analysis; assay type: functional, organism-based; details: time 28.0 day

Row | SMILES | IC50 [1] | IC50 [2] | Activity [3] | inhibition at 10 µM [4] | IC50 [5] | Activity [6] | Activity [7]
1 | COc1cc(OC)c2c(c1)C(C(O)c1ccc(OCc3ccc(OC(F)F)cc3)cc1)OC2=O (stereo unspecified) | > 40 µM | 5.03 µM | Non-Toxic | 67.6% | > 40 µM | – | –
2 | Cc1noc(CC2OC(=O)c3ccccc32)n1 (stereo unspecified) | > 40 µM | > 10 µM | Non-Toxic | 24.3% | > 40 µM | – | –
3 | COc1cc(OC)c2c(c1)C(C(O)c1ccc(OCc3ccc(OC(F)(F)F)cc3)cc1)OC2=O (stereo unspecified) | > 40 µM | 8.14 µM | Non-Toxic | 62.8% | > 40 µM | – | –
4 | CCCCCCOc1ccc(C(O)C2OC(=O)c3c(OC)cc(OC)cc32)cc1 (stereo unspecified) | > 40 µM | 5.36 µM | Non-Toxic | 62.2% | > 40 µM | – | –
5 | COc1cc(OC)c2c(c1)C(C(O)c1ccc(OCc3ccc(C)cc3)cc1)OC2=O (stereo unspecified) | > 40 µM | 3.12 µM | Non-Toxic | 82.1% | > 40 µM | – | –
6 | COCCCCOc1ccc(C(O)C2OC(=O)c3c(OC)cc(OC)cc32)cc1 (stereo unspecified) | > 40 µM | 8.21 µM | Non-Toxic | 50.3% | > 40 µM | – | –
7 | CCOCCOc1ccc(C(O)C2OC(=O)c3c(OC)cc(OC)cc32)cc1 (stereo unspecified) | > 40 µM | > 10 µM | Non-Toxic | 42.9% | > 40 µM | – | –
8 | COc1ccc2c(c1)c(CC(=O)O)c(C)n2C(=O)c1ccc(Cl)cc1 [INDOMETHACIN] | > 40 µM | > 10 µM | – | 61.6% | > 40 µM | – | –
9 | C=CCCOc1ccc(C(O)C2OC(=O)c3c(OC)cc(OC)cc32)cc1 (stereo unspecified) | > 40 µM | 1.33 µM | Non-Toxic | 87.2% | > 40 µM | – | –
10 | O=C1OC(Cc2nc(-c3ccccc3)no2)c2ccccc21 (stereo unspecified) | > 40 µM | > 10 µM | Non-Toxic | 13% | > 40 µM | – | –
11 | COCCOc1ccc(C(O)C2OC(=O)c3c(OC)cc(OC)cc32)cc1 (stereo unspecified) | > 40 µM | > 10 µM | Non-Toxic | 41.4% | > 40 µM | – | –
12 | COc1ccc(C(O)C2OC(=O)c3c(OC)cc(OC)cc32)cc1 (stereo unspecified) | > 40 µM | > 10 µM | Non-Toxic | 38.7% | > 40 µM | – | –
13 | COc1cc(OC)c2c(c1)/C(=C/c1ccc(OCc3ccc(F)cc3)cc1)OC2=O | > 40 µM | > 10 µM | Non-Toxic | 48.2% | > 40 µM | – | –
14 | COC1=C[C@@H]2[C@@H]3Cc4ccc(OC)c(O)c4[C@]2(CCN3C)CC1=O | – | – | – | – | – | Active | Active
15 | COc1cc(OC)c2c(c1)C(C(O)c1ccc(OCc3ccc(Cl)cc3)cc1)OC2=O (stereo unspecified) | > 40 µM | 4.32 µM | Non-Toxic | 75.1% | > 40 µM | – | –
16 | O=C1OC(Cc2nc(-c3ccc(Oc4ccccc4)cc3)no2)c2ccccc21 (stereo unspecified) | > 40 µM | > 10 µM | Non-Toxic | 10% | > 40 µM | – | –

Row | SMILES | IC50 [1] | IC50 [2] | Activity [3] | inhibition at 10 µM [4] | IC50 [5] | Activity [6] | Activity [7]
17 | CCCCOc1ccc(C(O)C2OC(=O)c3c(OC)cc(OC)cc32)cc1 (stereo unspecified) | > 40 µM | 1.8 µM | Non-Toxic | 83.7% | > 40 µM | – | –
18 | CCOc1ccc(C(O)C2OC(=O)c3c(OC)cc(OC)cc32)cc1 (stereo unspecified) | > 40 µM | > 10 µM | Non-Toxic | 43.2% | > 40 µM | – | –
19 | COc1cc(OC)c2c(c1)C(C(O)c1ccc(OCCOc3ccccc3)cc1)OC2=O (stereo unspecified) | > 40 µM | > 10 µM | Non-Toxic | 41.2% | > 40 µM | – | –
20 | COc1ccc(/C=C2\OC(=O)c3c(OC)cc(OC)cc32)cc1 | > 40 µM | > 10 µM | Non-Toxic | 36.3% | > 40 µM | – | –
21 | CCCOc1ccc(C(O)C2OC(=O)c3c(OC)cc(OC)cc32)cc1 (stereo unspecified) | > 40 µM | 9.26 µM | Non-Toxic | 53.2% | > 40 µM | – | –
22 | COc1cc(OC)c2c(c1)C(C(O)c1ccc(OCc3ccc(Br)cc3)cc1)OC2=O (stereo unspecified) | > 40 µM | 6.53 µM | Non-Toxic | 68.1% | > 40 µM | – | –
23 | COc1cc(OC)c2c(c1)C(C(O)c1ccc(OCc3ccccc3)cc1)OC2=O (stereo unspecified) | > 40 µM | > 10 µM | Non-Toxic | 41.2% | > 40 µM | – | –
24 | COCCCOc1ccc(C(O)C2OC(=O)c3c(OC)cc(OC)cc32)cc1 (stereo unspecified) | > 40 µM | 1.26 µM | Non-Toxic | 89.5% | > 40 µM | – | –
25 | O=C1OC(Cc2nc(-c3ccc(-c4ccccc4)cc3)no2)c2ccccc21 (stereo unspecified) | > 40 µM | > 10 µM | Non-Toxic | 25.2% | > 40 µM | – | –
26 | COc1cc(OC)c2c(c1)C(C(O)c1ccc(OCC3CCCCC3)cc1)OC2=O (stereo unspecified) | > 40 µM | > 10 µM | Non-Toxic | 27.4% | > 40 µM | – | –
27 | COc1cc(OC)c2c(c1)C(C(O)c1ccc(OCc3ccc(C#N)cc3)cc1)OC2=O (stereo unspecified) | > 40 µM | 7.36 µM | Non-Toxic | 60.8% | > 40 µM | – | –
28 | COc1cc(OC)c2c(c1)C(C(O)c1ccc(OCC(C)C)cc1)OC2=O (stereo unspecified) | > 40 µM | > 10 µM | Non-Toxic | 48.6% | > 40 µM | – | –
29 | COc1cc(OC)c2c(c1)/C(=C/c1ccc(OCc3ccccc3)cc1)OC2=O | > 40 µM | > 10 µM | Non-Toxic | 44.3% | > 40 µM | – | –
30 | O=C1OC(Cc2nc(Cc3ccccc3)no2)c2ccccc21 (stereo unspecified) | > 40 µM | > 10 µM | Non-Toxic | 25.1% | > 40 µM | – | –
31 | COc1cc(OC)c2c(c1)C(C(O)c1ccc(O)cc1)OC2=O (stereo unspecified) | > 40 µM | > 10 µM | Non-Toxic | 46.1% | > 40 µM | – | –
